# From ChEMBL document CHEMBL1177650, “Synthesis, structural elucidation and in vitro antiparasitic activity against Trypanosoma cruzi and Leishmania chagasi parasites of novel tetrahydro-1-benzazepine derivatives” (Bioorg Med Chem, 2010)
# Columns and labels:
# [1] = Cytotoxicity against human THP1 cells after 72 hrs by MTT assay; assay type: cell-based; settings: THP-1 cells
# Summary of the method: (§1)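 Vero or transformed THP-1 cells incubated with compound (0.3–300 μM) 72 h at 37 °C, 5% CO2; untreated controls. MTT read-out, formazan OD at 580 nm; % cytotoxicity = 100 × (OD control − OD treated)/OD control. CC50/CC90 by sigmoidal regression; triplicates, repeated twice. DMSO stocks 100× concentrated, diluted in medium.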
# Leishmania chagasi [2] = experiment: Antileishmanial activity against Leishmania chagasi MHOM/BR/74/PP75 promastigotes after 72 hrs by haemocytometry; assay type: functional, organism-based; settings: MHOM/BR/74/PP75, 72 h
# Summary of the method: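 Late-phase L. chagasi promastigotes, grown at 28 °C in RPMI 1640 with hemin, HEPES and 10% hiSBF, exposed to threefold serial dilutions (0.3–100 μM) for 72 h at 28 °C; untreated controls. Growth inhibition from haemocytometer counts; IC50/IC90 by sigmoidal regression; triplicates, repeated twice.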
# [3] = Selectivity index, CC50 for african green monkey Vero cells to IC50 for Trypanosoma cruzi 320I01 epimastigote; assay type: functional
# Summary of the method: (§2)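 Selectivity index computed as CC50 in Vero cells divided by IC50 against the T. cruzi stage named in the line.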
# Leishmania chagasi [4] = experiment: Antileishmanial activity against Leishmania chagasi MHOM/BR/74/PP75 amastigotes infected in human THP1 cells after 5 days by Giemsa staining; assay type: functional, organism-based; settings: MHOM/BR/74/PP75, THP-1, 120 h
# Summary of the method: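 THP-1 cells (RPMI, 5% hiSBF, 37 °C, 5% CO2) transformed, then infected 24 h with late-phase L. chagasi promastigotes at parasite:cell 10:1. Treated with compound dilutions (top 100 μM) 5 days at 37 °C, 5% CO2, medium changed once after 3 days. Infected cells counted per 300 cells on methanol-fixed Giemsa slides; IC50/IC90 by sigmoidal regression; triplicates, repeated twice.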
# [5] = Selectivity index, CC50 for human THP1 cells to IC50 for Leishmania chagasi MHOM/BR/74/PP75 promastigotes; assay type: functional, THP-1
# Summary of the method: (§3)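 Selectivity index computed as CC50 in THP-1 cells divided by IC50 against the L. chagasi stage named in the line.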
# [6] = Cytotoxicity against african green monkey Vero cells after 72 hrs by MTT assay; assay type: cell-based; settings: chlorocebus sabaeus; summary of the method: as §1
# Trypanosoma cruzi [7] = experiment: Antitrypanosomal activity against Trypanosoma cruzi 320I01 amastigotes infected in african green monkey Vero cells after 5 days by Giemsa staining; assay type: functional, organism-based; settings: 320I01, Vero, 120 h
# Summary of the method: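 Vero cells (RPMI, 5% hiSBF, 37 °C, 5% CO2) infected 24 h with tissue-derived T. cruzi trypomastigotes at parasite:cell 10:1. Compound dilutions (top 100 μM) applied 5 days at 37 °C, 5% CO2, medium changed once at day 3. Infected cells scored per 300 cells on methanol-fixed Giemsa preparations; IC50/IC90 by sigmoidal regression; triplicates, two experiments.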
# [8] = Selectivity index, CC50 for human THP1 cells to IC50 for Leishmania chagasi MHOM/BR/74/PP75 amastigotes; assay type: functional, THP-1; summary of the method: as §3
# [9] = Selectivity index, CC50 for african green monkey Vero cells to IC50 for Trypanosoma cruzi 320I01 amastigotes; assay type: functional; summary of the method: as §2
# Trypanosoma cruzi [10] = experiment: Antitrypanosomal activity against Trypanosoma cruzi 320I01 epimastigotes after 72 hrs by haemocytometry; assay type: functional, organism-based; settings: 320I01, 72 h
# Summary of the method: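 Late-phase T. cruzi epimastigotes cultured in LIT medium with hiFCS at 28 °C; threefold serial dilutions (0.3–100 μM) for 72 h at 28 °C, untreated controls. Parasites counted in a haemocytometer; IC50/IC90 by sigmoidal regression; each concentration in triplicate, two experiments.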
smiles,measurement,setting,value
O[C@@H]1Cc2cc(Br)ccc2N[C@H](c2ccccc2)C1 (relative stereo),CC50 at 72 h,[1],185 µM
same,CC90 at 72 h,[1],> 300 µM
same,IC50,Leishmania chagasi [2],45 µM
same,IC90,Leishmania chagasi [2],> 100 µM
same,Selectivity Index,[3],2.68
same,IC50,Leishmania chagasi [4],97.7 µM
same,IC90,Leishmania chagasi [4],> 100 µM
same,Selectivity Index,[5],4.1
same,CC50 at 72 h,[6],42.1 µM
same,CC90 at 72 h,[6],> 300 µM
same,IC50,Trypanosoma cruzi [7],97.8 µM
same,IC90,Trypanosoma cruzi [7],99.4 µM
same,Selectivity Index,[8],>1
same,Selectivity Index,[9],0.43
same,IC50,Trypanosoma cruzi [10],15.7 µM
same,IC90,Trypanosoma cruzi [10],57.4 µM
Fc1cccc(Cl)c1[C@@H]1C[C@@H]2Cc3ccccc3N1O2 (relative stereo),CC50 at 72 h,[1],> 300 µM
same,CC90 at 72 h,[1],> 300 µM
same,IC50,Leishmania chagasi [2],> 100 µM
same,IC90,Leishmania chagasi [2],> 100 µM
same,Selectivity Index,[3],>17
same,IC50,Leishmania chagasi [4],> 100 µM
same,IC90,Leishmania chagasi [4],> 100 µM
same,Selectivity Index,[5],>3
same,CC50 at 72 h,[6],> 300 µM
same,CC90 at 72 h,[6],> 300 µM
same,IC50,Trypanosoma cruzi [7],> 100 µM
same,IC90,Trypanosoma cruzi [7],> 100 µM
same,Selectivity Index,[8],>3
same,Selectivity Index,[9],>3
same,IC50,Trypanosoma cruzi [10],17.7 µM
same,IC90,Trypanosoma cruzi [10],> 100 µM
O[C@@H]1Cc2cc(Cl)ccc2N[C@H](c2ccccc2)C1 (relative stereo),CC50 at 72 h,[1],188 µM
same,CC90 at 72 h,[1],> 300 µM
same,IC50,Leishmania chagasi [2],22.1 µM
same,IC90,Leishmania chagasi [2],90.6 µM
same,Selectivity Index,[3],3.85
same,IC50,Leishmania chagasi [4],> 100 µM
same,IC90,Leishmania chagasi [4],> 100 µM
same,Selectivity Index,[5],8.5
same,CC50 at 72 h,[6],191 µM
same,CC90 at 72 h,[6],> 300 µM
same,IC50,Trypanosoma cruzi [7],> 100 µM
same,IC90,Trypanosoma cruzi [7],> 100 µM
same,Selectivity Index,[8],>1
same,Selectivity Index,[9],>2
same,IC50,Trypanosoma cruzi [10],49.6 µM
same,IC90,Trypanosoma cruzi [10],> 100 µM
O[C@@H]1Cc2cc(F)ccc2N[C@H](c2ccccc2)C1 (relative stereo),CC50 at 72 h,[1],> 300 µM
same,CC90 at 72 h,[1],> 300 µM
same,IC50,Leishmania chagasi [2],> 100 µM
same,IC90,Leishmania chagasi [2],> 100 µM
same,Selectivity Index,[3],>24
same,IC50,Leishmania chagasi [4],> 100 µM
same,IC90,Leishmania chagasi [4],> 100 µM
same,Selectivity Index,[5],>3
same,CC50 at 72 h,[6],> 300 µM
same,CC90 at 72 h,[6],> 300 µM
same,IC50,Trypanosoma cruzi [7],> 100 µM
same,IC90,Trypanosoma cruzi [7],> 100 µM
same,Selectivity Index,[8],>3
same,Selectivity Index,[9],>3
same,IC50,Trypanosoma cruzi [10],12.4 µM
same,IC90,Trypanosoma cruzi [10],> 100 µM
Clc1ccc2c(c1)C[C@H]1C[C@@H](c3c(Cl)cccc3Cl)N2O1 (relative stereo),CC50 at 72 h,[1],> 295 µM
same,CC90 at 72 h,[1],> 295 µM
same,IC50,Leishmania chagasi [2],71 µM
same,IC90,Leishmania chagasi [2],> 100 µM
same,Selectivity Index,[3],>0.56
same,IC50,Leishmania chagasi [4],> 98.2 µM
same,IC90,Leishmania chagasi [4],> 98.2 µM
same,Selectivity Index,[5],4.15
same,CC50 at 72 h,[6],57 µM
same,CC90 at 72 h,[6],> 295 µM
same,IC50,Trypanosoma cruzi [7],> 98.2 µM
same,IC90,Trypanosoma cruzi [7],> 98.2 µM
same,Selectivity Index,[8],>3
same,Selectivity Index,[9],>0.58
same,IC50,Trypanosoma cruzi [10],> 100 µM
same,IC90,Trypanosoma cruzi [10],> 100 µM
Fc1cccc(Cl)c1[C@@H]1C[C@@H]2Cc3cc(Cl)ccc3N1O2 (relative stereo),CC50 at 72 h,[1],> 300 µM
same,CC90 at 72 h,[1],> 300 µM
same,IC50,Leishmania chagasi [2],> 100 µM
same,IC90,Leishmania chagasi [2],> 100 µM
same,Selectivity Index,[3],>6
same,IC50,Leishmania chagasi [4],> 100 µM
same,IC90,Leishmania chagasi [4],> 100 µM
same,Selectivity Index,[5],>3
same,CC50 at 72 h,[6],> 300 µM
same,CC90 at 72 h,[6],> 300 µM
same,IC50,Trypanosoma cruzi [7],> 100 µM
same,IC90,Trypanosoma cruzi [7],> 100 µM
same,Selectivity Index,[8],>3
same,Selectivity Index,[9],>3
same,IC50,Trypanosoma cruzi [10],48.1 µM
same,IC90,Trypanosoma cruzi [10],> 100 µM
O[C@@H]1Cc2ccccc2N[C@H](c2ccccc2)C1 (relative stereo),CC50 at 72 h,[1],> 300 µM
same,CC90 at 72 h,[1],> 300 µM
same,IC50,Leishmania chagasi [2],> 100 µM
same,IC90,Leishmania chagasi [2],> 100 µM
same,Selectivity Index,[3],>9
same,IC50,Leishmania chagasi [4],> 100 µM
same,IC90,Leishmania chagasi [4],> 100 µM
same,Selectivity Index,[5],>3
same,CC50 at 72 h,[6],> 300 µM
same,CC90 at 72 h,[6],> 300 µM
same,IC50,Trypanosoma cruzi [7],> 100 µM
same,IC90,Trypanosoma cruzi [7],> 100 µM
same,Selectivity Index,[8],>3
same,Selectivity Index,[9],>3
same,IC50,Trypanosoma cruzi [10],31.8 µM
same,IC90,Trypanosoma cruzi [10],> 100 µM
O[C@@H]1Cc2cc(OC(F)(F)F)ccc2N[C@H](c2ccccc2)C1 (relative stereo),CC50 at 72 h,[1],104 µM
same,CC90 at 72 h,[1],> 300 µM
same,IC50,Leishmania chagasi [2],35.5 µM
same,IC90,Leishmania chagasi [2],43.2 µM
same,Selectivity Index,[3],4.64
same,IC50,Leishmania chagasi [4],> 100 µM
same,IC90,Leishmania chagasi [4],> 100 µM
same,Selectivity Index,[5],2.92
same,CC50 at 72 h,[6],124 µM
same,CC90 at 72 h,[6],263 µM
same,IC50,Trypanosoma cruzi [7],> 100 µM
same,IC90,Trypanosoma cruzi [7],> 100 µM
same,Selectivity Index,[8],>1
same,Selectivity Index,[9],>1
same,IC50,Trypanosoma cruzi [10],26.6 µM
same,IC90,Trypanosoma cruzi [10],60.4 µM
O[C@@H]1Cc2ccccc2N[C@H](c2ccc(Cl)cc2)C1 (relative stereo),CC50 at 72 h,[1],114 µM
same,CC90 at 72 h,[1],> 300 µM
same,IC50,Leishmania chagasi [2],67.9 µM
same,IC90,Leishmania chagasi [2],> 100 µM
same,Selectivity Index,[3],>4
same,IC50,Leishmania chagasi [4],> 100 µM
same,IC90,Leishmania chagasi [4],> 100 µM
same,Selectivity Index,[5],1.68
same,CC50 at 72 h,[6],> 300 µM
same,CC90 at 72 h,[6],> 300 µM
same,IC50,Trypanosoma cruzi [7],41.8 µM
same,IC90,Trypanosoma cruzi [7],> 100 µM
same,Selectivity Index,[8],>1
same,Selectivity Index,[9],>7
same,IC50,Trypanosoma cruzi [10],65.4 µM
same,IC90,Trypanosoma cruzi [10],> 100 µM
O[C@@H]1Cc2ccccc2N[C@H](c2ccc(F)cc2)C1 (relative stereo),CC50 at 72 h,[1],> 300 µM
same,CC90 at 72 h,[1],> 300 µM
same,IC50,Leishmania chagasi [2],> 100 µM
same,IC90,Leishmania chagasi [2],> 100 µM
same,Selectivity Index,[3],>11
same,IC50,Leishmania chagasi [4],> 100 µM
same,IC90,Leishmania chagasi [4],> 100 µM
same,Selectivity Index,[5],>3
same,CC50 at 72 h,[6],> 300 µM
same,CC90 at 72 h,[6],> 300 µM
same,IC50,Trypanosoma cruzi [7],> 100 µM
same,IC90,Trypanosoma cruzi [7],> 100 µM
same,Selectivity Index,[8],>3
same,Selectivity Index,[9],>3
same,IC50,Trypanosoma cruzi [10],26.4 µM
same,IC90,Trypanosoma cruzi [10],57.6 µM
COc1cccc([C@@H]2C[C@H](O)Cc3ccccc3N2)c1 (relative stereo),CC50 at 72 h,[1],> 300 µM
same,CC90 at 72 h,[1],> 300 µM
same,IC50,Leishmania chagasi [2],97.1 µM
same,IC90,Leishmania chagasi [2],> 100 µM
same,Selectivity Index,[3],>10
same,IC50,Leishmania chagasi [4],> 100 µM
same,IC90,Leishmania chagasi [4],> 100 µM
same,Selectivity Index,[5],>3
same,CC50 at 72 h,[6],> 300 µM
same,CC90 at 72 h,[6],> 300 µM
same,IC50,Trypanosoma cruzi [7],> 100 µM
same,IC90,Trypanosoma cruzi [7],> 100 µM
same,Selectivity Index,[8],>3
same,Selectivity Index,[9],>3
same,IC50,Trypanosoma cruzi [10],30.1 µM
same,IC90,Trypanosoma cruzi [10],70.2 µM
